Measurements from ChEMBL document CHEMBL4823260, “From High-Throughput Screening to Target Validation: Benzo[d]isothiazoles as Potent and Selective Agonists of Human Transient Receptor Potential Cation Channel Subfamily M Member 5 Possessing In Vivo Gastrointestinal Prokinetic Activity in Rodents” (J Med Chem, 2021).

Key:
[1] = molecular target: T1, Transient receptor potential cation channel subfamily M member 5 (Homo sapiens, UniProt Q9NZQ8); test: Agonist activity at human TRPM5 expressed in CHO-K1 cells maintained at 80 mV final holding potential by syncroPatch assay; assay type: cell-based
T1 sequence (Q9NZQ8 whole entry): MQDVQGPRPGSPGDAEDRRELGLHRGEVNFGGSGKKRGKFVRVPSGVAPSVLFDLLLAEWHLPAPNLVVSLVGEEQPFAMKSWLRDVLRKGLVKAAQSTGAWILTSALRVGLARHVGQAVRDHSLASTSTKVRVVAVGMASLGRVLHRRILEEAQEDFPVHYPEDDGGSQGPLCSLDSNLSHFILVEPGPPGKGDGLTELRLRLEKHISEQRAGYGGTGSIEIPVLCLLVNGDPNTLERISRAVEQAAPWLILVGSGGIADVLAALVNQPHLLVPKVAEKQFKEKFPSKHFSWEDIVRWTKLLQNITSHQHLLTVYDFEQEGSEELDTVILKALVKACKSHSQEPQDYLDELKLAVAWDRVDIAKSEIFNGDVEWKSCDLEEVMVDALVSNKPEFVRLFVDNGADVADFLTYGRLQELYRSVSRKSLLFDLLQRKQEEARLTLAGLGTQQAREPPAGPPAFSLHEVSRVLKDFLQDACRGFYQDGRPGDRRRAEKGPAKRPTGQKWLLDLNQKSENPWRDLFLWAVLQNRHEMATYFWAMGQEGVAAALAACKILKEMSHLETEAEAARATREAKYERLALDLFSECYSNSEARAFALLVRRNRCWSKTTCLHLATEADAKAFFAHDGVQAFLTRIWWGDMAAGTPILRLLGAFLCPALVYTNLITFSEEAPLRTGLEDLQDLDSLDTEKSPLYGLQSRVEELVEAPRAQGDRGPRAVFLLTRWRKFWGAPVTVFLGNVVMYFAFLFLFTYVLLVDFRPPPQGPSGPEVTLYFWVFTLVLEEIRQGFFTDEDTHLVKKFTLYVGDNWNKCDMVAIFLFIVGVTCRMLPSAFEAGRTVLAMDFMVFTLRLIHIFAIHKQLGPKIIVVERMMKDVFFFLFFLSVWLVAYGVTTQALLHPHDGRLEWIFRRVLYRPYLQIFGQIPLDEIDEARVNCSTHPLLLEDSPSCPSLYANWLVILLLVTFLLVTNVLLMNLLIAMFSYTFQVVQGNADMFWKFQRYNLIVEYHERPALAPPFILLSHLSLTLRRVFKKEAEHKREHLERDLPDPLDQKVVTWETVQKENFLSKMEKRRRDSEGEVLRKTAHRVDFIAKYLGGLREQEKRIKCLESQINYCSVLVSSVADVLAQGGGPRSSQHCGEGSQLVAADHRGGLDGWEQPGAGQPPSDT
Summary of the method: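 SyncroPatch 384 whole-cell recording at rt on CHO-K1 cells stably expressing human or mouse TRPM5. Intracellular solution had 2 mM Na-ATP and 5 μM free Ca2+. Cumulative doses 0.03–31.6 μM in 0.5% DMSO, 150 s each after 180 s vehicle. Current measured at the end of the +80 mV step, normalized to vehicle; pEC50 is the mean of ≥2 independent experiments.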

[2] = Intrinsic clearance in mouse liver microsomes assessed per mg protein incubated up to 30 mins in presence of NADPH by LC-MS/MS analysis; assay type: ADME, Microsome
[3] = Intrinsic clearance in human liver microsomes assessed per mg protein incubated up to 30 mins in presence of NADPH by LC-MS/MS analysis; assay type: ADME, Microsome

EC50 [1] [nM] | microsomal CLint [2] [µL/min/mg] | microsomal CLint [3] [µL/min/mg] | Structure (SMILES)
468 |  |  | CCN(Cc1ncc(Cl)n1C)c1ccc2sncc2c1
2750 |  |  | Clc1ccc(CNc2ccc3sncc3c2)s1
1740 | 508 | 178 | Cc1c(NCc2ncc(Cl)s2)ccc2sncc12
> 31600 |  |  | N#Cc1ccc(CNc2ccc3sncc3c2)s1
6610 | 163 | 84 | Clc1cnc(CNc2cnc3sncc3c2)s1
> 31600 |  |  | CC(C)c1cnc(CNc2ccc3sncc3c2)s1
102 |  |  | Cn1c(Cl)cnc1CNc1cc2sncc2cc1F
7590 |  |  | CC(Nc1ccc2sncc2c1)c1ncc(Cl)s1 (configuration not stated)
> 31600 |  |  | Cc1csc(CNc2ccc3sncc3c2)n1
> 31600 |  |  | Clc1cnc(CNc2cccc3sncc23)s1
158 |  |  | Cn1c(Cl)cnc1CN(CC1CC1)c1ccc2sncc2c1
38 |  |  | Cc1cc2cnsc2cc1NCc1ncc(Cl)n1C
5130 |  |  | Cn1ccnc1CNc1ccc2sncc2c1
1620 |  |  | CN(Cc1ncc(Cl)s1)c1cc2cnsc2cc1Cl
> 31600 |  |  | Cc1nc(CNc2ccc3sncc3c2)sc1C
1170 | 421 | 172 | Clc1cnc(CNc2ccc3sncc3n2)s1
295 |  |  | Cn1c(Cl)cnc1CNc1ccc2cnsc2c1
> 31600 |  |  | Cn1c(Cl)cnc1CNc1ccc2c(c1)nnn2C
5250 | 748 | 562 | Cc1cc2sncc2cc1N(C)Cc1ncc(Cl)s1
22900 |  |  | Cn1c(Cl)cnc1CN1CCc2ccccc21
16200 |  |  | Cn1c(Cl)cnc1CNc1ccc2ocnc2c1
1380 | 612 | 202 | Fc1cc(NCc2ncc(Cl)s2)cc2cnsc12
17.8 |  |  | Cc1cc2cnsc2cc1NCc1ncc(Cl)s1

EC50 [1] [nM] | microsomal CLint [2] [µL/min/mg] | microsomal CLint [3] [µL/min/mg] | Structure (SMILES)
2510 |  |  | Cn1ccnc1CNc1ccc(Cl)cc1OCCC(F)(F)F
1450 |  |  | Clc1cnc(CNc2cccc3cnsc23)s1
933 | 448 | 247 | Fc1c(NCc2ncc(Cl)s2)ccc2sncc12
38.9 | 148 | 157 | Cc1cc2sncc2cc1NCc1ncc(Cl)s1
5250 |  |  | Cn1c(Cl)cnc1CNc1ccc2c(cnn2C)c1
5130 |  |  | CC(C)N(Cc1ncc(Cl)n1C)c1ccc2sncc2c1
575 |  |  | Cc1cnc(CNc2ccc3sncc3c2)s1
5250 |  |  | Clc1snnc1CNc1ccc2sncc2c1
> 31600 |  |  | Cn1c(CNc2ccc(Cl)cc2)nc2ccccc21
457 |  |  | Cn1c(Br)cnc1CNc1ccc2sncc2c1
> 31600 | 250 | 173 | CC(C)(Nc1ccc2sncc2c1)c1ncc(Cl)s1
4680 |  |  | c1csc(CNc2ccc3sncc3c2)n1
> 31600 | 221 | 150 | Clc1cnc(CNc2cc(Cl)c3sncc3c2)s1
> 31600 |  |  | Clc1cnc(CNc2ccc3sncc3c2)[nH]1
> 31600 | 434 | 169 | Cc1cc(NCc2ncc(Cl)s2)cc2cnsc12
> 31600 |  |  | CC(=O)N(Cc1ncc(Cl)n1C)c1ccc2sncc2c1
468 | 93 | 155 | Clc1cnc(CNc2cc3cnsc3cn2)s1
6030 |  |  | Cn1c(Cl)cnc1CNc1ccc2[nH]ncc2c1
490 |  |  | FC(F)(F)c1cnc(CNc2ccc3sncc3c2)s1
24.5 | 527 | 149 | Clc1cnc(CNc2cc3cnsc3cc2Cl)s1
> 31600 |  |  | c1ccc2sc(CNc3ccc4sncc4c3)nc2c1
832 | 763 | 157 | Clc1cnc(COc2ccc3sncc3c2)s1
> 31600 |  |  | COc1ccc(N(C)Cc2ncc(Cl)n2C)cc1OC

EC50 [1] [nM] | microsomal CLint [2] [µL/min/mg] | microsomal CLint [3] [µL/min/mg] | Structure (SMILES)
5130 |  |  | CCN(Cc1ncc(Cl)n1C)c1ccc(Br)cc1
1580 | 258 | 174 | Clc1cnc(CNc2ccc3sncc3c2Cl)s1
> 31600 |  |  | O=C(Nc1ccc2sncc2c1)c1ncc(Cl)s1
> 31600 |  |  | Cn1c(CNc2ccc3sncc3c2)nc(Cl)c1Cl
> 31600 |  |  | Cn1nc(CNc2ccc3sncc3c2)cc1C(F)(F)F
> 31600 |  |  | Cn1c(Cl)cnc1CN(CC1CCCCC1)c1ccc2sncc2c1
85.1 |  |  | CN(Cc1ncc(Cl)n1C)c1ccc2cnsc2c1
447 |  |  | CN(Cc1ncc(Cl)s1)c1ccc2sncc2c1
3020 |  |  | Cn1c(Cl)cnc1CNc1ccc2oncc2c1
19100 |  |  | Cc1nnc(CNc2ccc3sncc3c2)s1
5010 |  |  | Cn1c(Cl)cnc1CN1CC(CO)Cc2cccc(F)c21 (configuration not stated)
> 31600 |  |  | Cn1c(Cl)cnc1CNc1ccc2[nH]cnc2c1
> 31600 |  |  | Cn1c(Cl)ccc1CNc1ccc2sncc2c1
13500 |  |  | Cn1c(Cl)cnc1CNc1ccc2scnc2c1
309 |  |  | CN(Cc1ncc(Cl)n1C)c1cc2sncc2cc1Cl
> 31600 |  |  | Cn1c(Cl)cnc1CN(Cc1ccccc1)c1ccc2sncc2c1
97.7 | 312 | 142 | Fc1cc2sncc2cc1NCc1ncc(Cl)s1
11.2 |  |  | Cn1c(Cl)cnc1CNc1cc2sncc2cc1Cl
28.8 |  |  | Fc1cc2cnsc2cc1NCc1ncc(Cl)s1
158 |  |  | CN(Cc1ncc(Cl)n1C)c1ccc2sncc2c1
2820 |  |  | CN(Cc1ncc(Cl)s1)c1cc2cnsc2cc1F
